M1 ag = agonists of M1 muscarinic receptor; CHO-M1 cells, Fluo-4 calcium fluorescence, agonist mode; stronger effect = higher value; B-score at 10 µM; 64,000 compounds, 3% hits; AID 626;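 active = fluorescence rise, raw or as B-score row- and column-corrected plate score, outside the 99.7% band of its plate's samples, either direction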
HEK293 NFkB inh = inhibitors of the PMA/ionomycin-induced NF-kB reporter in HEK293 cells; inhibition, % at 3 µM; HEK-293 NF-kB luciferase reporter, luminescence; 62,000 compounds, 0.21% hits; AID 465;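 active = inhibition above the mean of all tested compounds plus 3 SD, cut at about 40% in these data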
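Timing: 1 h pretreatment, 16 h stimulation, 37 °C; system: HEK-293 cells with stable firefly luciferase reporter driven by four HIV NF-kB elements; doses: 3 µM once, 0.30% DMSO; measured by: luciferase luminescence; control set: DMSO and 10 µM reference inhibitor; repeats: single test; reagent: PMA plus ionomycin mix as NF-kB-activating stimulus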
MKP-1 inh = inhibitors of human MKP-1 phosphatase; 65,000 compounds, 0.15% hits; inhibition, %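 (compounds tested at a single concentration somewhere between 10 and 100 µM)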; P28562; recombinant MKP-1, OMFP hydrolysis fluorescence;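 active = inhibition above about 50%, limit read from the data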
M1 antagonist = M1 muscarinic receptor (rat) antagonism | P08482 | CHO-M1 cells, Fluo-4 calcium, ACh EC80 antagonist mode; stronger effect = lower value | 64,000 compounds, 3.4% hits | AID 628 | B-score at 10 µM;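 active = calcium fluorescence response, raw or row-and-column corrected B-score, differing from the plate sample mean either way at a set confidence level, mostly lower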
Target sequence (P08482 whole entry, looked up): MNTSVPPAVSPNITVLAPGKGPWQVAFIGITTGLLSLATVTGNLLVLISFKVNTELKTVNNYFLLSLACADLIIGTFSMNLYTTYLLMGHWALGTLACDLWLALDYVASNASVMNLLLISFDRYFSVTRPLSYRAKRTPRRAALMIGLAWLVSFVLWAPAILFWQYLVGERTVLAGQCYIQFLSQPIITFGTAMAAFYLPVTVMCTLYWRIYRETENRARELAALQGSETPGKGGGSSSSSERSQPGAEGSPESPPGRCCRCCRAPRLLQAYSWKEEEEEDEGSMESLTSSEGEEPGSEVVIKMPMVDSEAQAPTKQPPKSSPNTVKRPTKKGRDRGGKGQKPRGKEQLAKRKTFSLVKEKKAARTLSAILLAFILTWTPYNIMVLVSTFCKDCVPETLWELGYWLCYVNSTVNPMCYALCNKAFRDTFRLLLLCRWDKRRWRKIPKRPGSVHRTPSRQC
Cdc25B block = inhibitors of human Cdc25B phosphatase | recombinant Cdc25B, OMFP fluorescence Ex485/Em525 | inhibition, %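 (compounds tested at 10 µM final in the well)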 | 65,000 compounds, 0.1% hits; in the data active = inhibition above about 50%
HER2 expr 66K = lowers expression of human Her2 kinase; SKBR-3 HER2 protein level, AlphaScreen, 18-24 h; stronger effect = lower value; HER2 level % of control, % at 10 µM; 65,000 compounds, 0.69% hits;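 active = HER2 level under 5% of the carrier-only control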;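 also: lower value means stronger loss of Her2 protein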
M1 antag conf = M1 muscarinic receptor (rat) antagonism, confirmed; CHO-M1 cells, Fluo-4 calcium, ACh EC80 antagonism; stronger effect = lower value; calcium response (max-min fluorescence) at 10 µM; AID 677; shares compounds with M1 antagonist; 1,700 compounds, 43% hits;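 active = calcium response below the same-plate mean of wells given acetylcholine alone at its 80%-effect dose, minus 3 SD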
mGluR4 antag = acts on human mGluR4 in M1 antagonist selectivity test; shares compounds with M1 antagonist; CHO-mGluR4 calcium flux, Fluo-4 fluorescence, glutamate EC80; stronger effect = lower value; fluorescence response (max-min) at 10 µM; 1,700 compounds, 0.9% hits;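 active = fluorescence response below the plate's average for near-maximal glutamate wells, less 3 SD of those wells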;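 also: raw unnormalized fluorescence span taken in the window right after glutamate addition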
Hits are given with their value; . = inactive; / = no result shown. An excerpt weighted towards active compounds, which were near 6.8% of everything screened.

SMILES	M1 ag	HEK293 NFkB inh	MKP-1 inh	M1 antagonist	Cdc25B block	HER2 expr 66K	M1 antag conf	mGluR4 antag
CCN=C1SC(CC(=O)Nc2ccccc2OCC)C(=O)N1CC (configuration not stated)	.	.	.	.	.	.	/	/
Cc1ccc(-n2c(SCc3cn4ccsc4n3)nc3ccccc3c2=O)cc1	.	.	.	.	.	.	/	/
Nc1nncn1C(=O)CCc1ccccc1	/	.	.	/	.	.	/	/
CCN1CCN(C(=O)c2ccc3c(=O)n(Cc4ccccc4OC)c(=S)[nH]c3c2)CC1	.	.	.	.	.	.	/	/
CS(=O)(=O)N(CC(=O)N1CCC(C(N)=O)CC1)c1ccc(Oc2ccccc2)cc1	.	.	.	-1.6	.	.	.	.
O=C(CSc1nnc(-c2ccc(OC(F)F)cc2)o1)NC(=O)NCc1ccco1	.	.	.	.	.	.	/	/
COCCCNc1nc2c(c(=O)[nH]c(=O)n2C)n1CC(O)COc1ccccc1C (configuration not stated)	.	.	.	-3.6	.	.	.	.
Cc1nc2ccccc2c(=O)n1/N=C/c1ccc(N(C)C)cc1	.	.	.	.	.	.	/	/
Cc1ccccc1-n1nnnc1SCC(N)=O	.	.	.	.	.	.	/	/
CCOC(=O)N1CCC(NC(=O)CSc2cc(=O)n(C)c3ccc(Cl)cc23)CC1	.	.	.	.	.	.	/	/
CCOC(=O)N1CCN(C(=O)CN(c2ccc(Oc3ccccc3)cc2)S(C)(=O)=O)CC1	.	.	.	.	.	.	/	/
COCCn1c(SCC(=O)Nc2ccc(S(=O)(=O)N3CCOCC3)cc2)nc2ccccc21	.	.	.	-7.6	.	.	348	.
c1ccc(-c2ccccc2-n2cnnn2)cc1	.	.	.	.	.	.	/	/
O=C(CSc1nnc(-c2ccccc2Br)o1)N1CCc2ccccc2C1	.	.	.	.	.	.	/	/
CC1=Nn2c(nnc2-c2ccc(F)cc2)SC1	.	.	.	.	.	.	/	/
Cn1c(CN2CCCCC2)nc2cc(NC(=O)c3ccccc3)ccc21	.	.	.	-2.8	.	.	.	.
Cc1cc(C)n(-c2c(F)c(F)c(CN3CCCCC3)c(F)c2F)n1	.	/	.	-2.5	.	.	.	.
Cn1c(-c2ccc(F)cc2)cnc1SCC(=O)N1CCCCC1	.	.	.	-2.2	.	.	.	.
Cc1ccc(CCNC(=O)Cn2cccc2)cc1	.	.	.	.	.	.	/	/
NCCCC(=O)N1c2ccccc2Sc2ccccc21	.	.	.	-13	.	.	59	.
C=CCn1c(=O)c(C(=O)Nc2ccccc2C(=O)OCC)c(O)c2ccccc21	.	.	.	-2.5	.	.	.	.
O=C1CC(O)(C(F)(F)F)Oc2c1ccc1ccccc21 (configuration not stated)	.	.	.	.	.	.	/	/
O=C(OCn1nnc2ccccc2c1=O)c1ccc(S(=O)(=O)N2CCOCC2)cc1	.	.	.	.	.	.	/	/
CCCCOC(=O)Nc1cccc(C(C)=O)c1	.	.	.	-4.8	.	.	.	.
Cc1cc(OCCCCCNCCO)cc(C)c1Cl	.	.	.	-3.8	.	.	.	.
SMILES	M1 ag	HEK293 NFkB inh	MKP-1 inh	M1 antagonist	Cdc25B block	HER2 expr 66K	M1 antag conf	mGluR4 antag
O=C(CN1CCC(O)CC1)N1c2ccccc2C=Cc2ccccc21	.	.	.	-5.6	.	.	243	.
CCCC(=O)C1=C(c2ccccc2)C(C#N)(C#N)C(C#N)=C1N	.	.	.	.	.	.	/	/
O=C(CSc1nnc(-c2ccco2)o1)N1c2ccccc2CCc2ccccc21	.	.	.	.	.	.	/	/
O=C(NCCN1CCOCC1)C1CCC(=O)N1C1CCCCC1 (configuration not stated)	.	.	.	-1.4	.	.	.	.
CCN(CC)CCOc1c(Br)ccc2c1sc1nc3n(c(=O)c12)CCC3	.	.	.	-11	.	.	130	.
CCOc1ccc(NC(=O)C2CC(=O)N(C(C)C)C2)cc1 (configuration not stated)	.	.	.	.	.	.	/	/
CC(C)(C)N=C1NC(=NC(C)(C)C)c2ccccc21	.	.	.	-6.2	.	.	.	.
Cc1cc(C)c2c(CN3CCN(Cc4ccc5c(c4)OCO5)CC3)cc(=O)oc2c1C	.	.	.	-6.2	.	.	376	.
COc1cc2c(cc1OC)CN(Cc1cccs1)CC2	/	.	.	/	.	.	/	/
CC1CCN(CCc2nc3cc(NS(=O)(=O)c4ccc(F)cc4)ccc3n2C)CC1	.	.	.	-4	.	.	405	.
Cn1c(=O)cc(NCc2ccccc2)[nH]c1=O	.	/	.	.	.	.	/	/
COc1cc(NS(=O)(=O)c2ccc(Br)cc2)c(OC)cc1NC(=O)c1ccco1	.	.	.	.	.	.	/	/
O=C1c2ccccc2C(=O)N1CCOCCN1C(=O)c2ccccc2C1=O	.	.	.	-3.3	.	.	.	.
CCOC(=O)Cc1csc(NC(=O)C2CCCN(S(=O)(=O)c3cnc[nH]3)C2)n1 (configuration not stated)	.	.	.	.	.	.	/	/
O=c1c2ccccc2nnn1CSc1nnc(-c2cccc(S(=O)(=O)N3CCCCC3)c2)o1	.	.	.	-4.2	.	.	366	.
O=C(c1ccco1)N1CCN(S(=O)(=O)c2ccc3c(c2)CCN3C(=O)C2CC2)CC1	.	.	.	-2.4	.	.	.	.
Cc1ccc(S(=O)(=O)/N=C(\CN2CCCCC2)N2CCOCC2)cc1	.	.	.	-2.6	.	.	.	.
C/C(N)=C(/C#N)C(=O)CN1CCCCC1	.	.	.	.	.	.	/	/
COC(=O)COC(=O)CC(CC(N)=O)c1ccccc1 (configuration not stated)	.	.	.	.	.	.	/	/
CN(C)CCNC(=O)Cn1nc(C(F)F)cc1C1CC1	.	.	.	.	.	.	/	/
Cc1ccc(Nc2nc(OC(C(F)(F)F)C(F)(F)F)nc(N3CCOCC3)n2)cc1	.	/	.	-3.7	.	.	.	.
Cc1cccc(-c2nnc3n2N=C(c2ccccc2Br)CS3)c1	.	.	.	.	.	.	/	/
N#CC1=C(N)C(C#N)(C#N)[C@H](c2ccncc2)[C@H]2CN(C(=O)OCc3ccccc3)CC=C12	.	/	.	.	.	.	/	/

Source: PubChem BioAssay (several laboratories)
